From PubChem
Most compounds without a hit are left out; they make up all but 1.3% or so of the library.
DAGLB inhibitor – DAGLB lipase inhibitors, primary screen, biochemical, fluorescence, HTS. Diacylglycerol lipase-beta (Homo sapiens), Q8NCG7. inhibition, % at 5.17 µM. AID 504411, 2011. 0.059% of 340,000 active. HEK293T DAGLB membrane lysate, EnzChek fluorogenic substrate; in the data active means inhibition above about 34%;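 further: 0% = enzyme with vehicle and 100% = wells lacking enzyme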
TMEM16A inh – TMEM16A chloride channel inhibitors, primary screen, cell-based, HTS. 1.2% of 310,000 active. normalized B-score (activity score, 25-100; higher = stronger inhibition) at 10 µM. HEK293 TMEM16A/YFP iodide influx fluorescence, ionomycin. Anoctamin-1 (Mus musculus), Q8BHY3. AID 588511, 2011;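 active means ratio plate-corrected score three or more library SD toward inhibition, starting fluorescence score within five deviations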;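 further: score derived from kinetic fluorescence span divided by baseline fluorescence per well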
Target sequence (Q8BHY3 whole entry, looked up): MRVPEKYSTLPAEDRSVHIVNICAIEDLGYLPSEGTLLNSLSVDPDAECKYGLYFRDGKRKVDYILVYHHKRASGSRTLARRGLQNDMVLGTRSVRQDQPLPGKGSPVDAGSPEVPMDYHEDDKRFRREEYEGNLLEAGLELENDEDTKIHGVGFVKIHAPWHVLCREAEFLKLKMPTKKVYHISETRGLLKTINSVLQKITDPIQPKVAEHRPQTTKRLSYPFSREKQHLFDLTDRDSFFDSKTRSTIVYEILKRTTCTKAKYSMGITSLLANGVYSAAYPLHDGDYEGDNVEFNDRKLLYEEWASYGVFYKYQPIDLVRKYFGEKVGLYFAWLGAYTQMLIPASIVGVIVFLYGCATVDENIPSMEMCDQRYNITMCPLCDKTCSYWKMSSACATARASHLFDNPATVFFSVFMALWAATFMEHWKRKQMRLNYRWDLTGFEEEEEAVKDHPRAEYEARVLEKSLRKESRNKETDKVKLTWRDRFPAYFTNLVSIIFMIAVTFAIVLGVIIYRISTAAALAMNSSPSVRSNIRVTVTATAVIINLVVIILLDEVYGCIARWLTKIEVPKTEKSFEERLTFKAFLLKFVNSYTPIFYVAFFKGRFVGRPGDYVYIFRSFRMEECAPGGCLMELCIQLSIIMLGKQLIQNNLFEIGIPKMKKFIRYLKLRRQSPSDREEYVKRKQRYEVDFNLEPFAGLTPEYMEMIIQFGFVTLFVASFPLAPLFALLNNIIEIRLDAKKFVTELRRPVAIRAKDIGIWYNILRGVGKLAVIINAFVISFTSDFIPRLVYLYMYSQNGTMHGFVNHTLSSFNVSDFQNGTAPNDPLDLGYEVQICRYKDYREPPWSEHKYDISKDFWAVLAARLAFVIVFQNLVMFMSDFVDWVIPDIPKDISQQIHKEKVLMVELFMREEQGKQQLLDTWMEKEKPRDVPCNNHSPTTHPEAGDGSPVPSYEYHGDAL
TMEM16A act – TMEM16A chloride channel activators or potentiators, primary screen, cell-based, HTS. HEK293 TMEM16A/YFP-H148Q/I152L, iodide quench fluorescence; hits give low values. 0.3% of 340,000 active. B-score at 10 µM;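 active means fluorescence-ratio B-score plate-corrected deviation score at least 3 library SD below zero, with starting fluorescence score within 5 deviations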;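 further: channel opened by trigger with iodide after compound preincubation; score built on the fluorescence ratio of max minus min over baseline; more negative score means more quench and so TMEM16A activation or potentiation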
MT1-MMP act inh – blockers of MT1-MMP proenzyme processing, primary screen, HT1080 RFP-PRO-GFP cells, GFP/RFP fluorescence; Matrix metalloproteinase-14 (Homo sapiens), P50281; GFP/RFP ratio fluorescence, overnight; percent of plate control window, DMSO zero; GFP/RFP ratio change, % at 20 µM; 0.061% of 360,000 active; AID 651647, 2012;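 active means GFP/RFP ratio change of at least 30% with cell ATP level not reduced by more than half and red fluorescence within 50% of control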
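Assay system – RFP-PRO-GFP reporter HT1080 cells · Compound dosing – single dose of 20 µM compound, 1% DMSO final · Incubation – overnight compound exposure at 37 °C · Measure – GFP/RFP fluorescence ratio · Benchmarks – DMSO wells and RFP-L50D-GFP cells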
TMEM16A reconf – TMEM16A chloride channel inhibitors, confirmation, cell-based, re-confirmation. inhibition, % at 10 µM. AID 652189, 2013. shares compounds with TMEM16A inh. 39% of 2,300 active. HEK293 TMEM16A/YFP-H148Q, iodide quench fluorescence; ionomycin added to raise cell calcium;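 active means mean duplicate percent inhibition, scaled so buffer wells are 0 and the reference blocker 100, over three buffer SD above buffer mean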
TMEM16A Ca cntr – calcium mobilization in TMEM16A/YFP HEK293 cells, confirmation, counter-screen for TMEM16A inhibitor project; shares compounds with TMEM16A inh; Fluo4 calcium mobilization; calcium response (% of ionomycin), % at 10 µM; 2% of 2,300 active;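 active means duplicate-averaged calcium signal over 20% of the ionomycin maximum, relative to buffer baseline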;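 further: each well's signal is peak minus trough fluorescence divided by its pre-addition baseline; 0% = buffer wells and 100% = ionomycin wells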
YFP-HEK293 quench – iodide YFP quench changes in parental YFP-HEK293, counter-screen for TMEM16A inhibitor project, cell-based; shares compounds with TMEM16A inh; ionomycin; YFP ratio F(max-min)/F0 at 10 µM; 2,300 tested, under 10 active; AID 652233, 2013;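 active means yellow fluorescent protein signal ratio exceeding the buffer control mean by over 5 SD of those controls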;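 further: ratio is mean of duplicate wells from kinetic YFP trace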
ClC-1 rat inh – ClC-1 chloride channel inhibition, selectivity assay for TMEM16A inhibitor project, cell-based, voltage-dependent ClC-1. CHO ClC-1-YFP, iodide influx fluorescence quench; iodide control reads 0, buffer control 100. AID 652236, 2013. ratio percent, % at 10 µM. shares compounds with TMEM16A inh. 2,300 tested, under 10 active;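 active means duplicate-mean ratio percent above the mean of iodide-only control wells, which defines zero, plus 5 of their SD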;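 further: higher percent means stronger block of ClC-1 iodide influx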
Active calls of the source: *; i = inactive; x = not tested or not shown.

SMILES	DAGLB inhibitor	TMEM16A inh	TMEM16A act	MT1-MMP act inh	TMEM16A reconf	TMEM16A Ca cntr	YFP-HEK293 quench	ClC-1 rat inh
COc1ccc2cc3cc(C(=O)Nc4ccc5c(c4)OCO5)oc3nc2c1	0	100*	i	-4	i	i	-0.93	-16
COc1cc(C(=O)OCC(=O)Nc2ccccc2)cc2c1OCCO2	-10	x	x	-5	x	x	x	x
CCCCSc1nnc2c(n1)[nH]c1ccccc12	1	25*	i	2	i	i	-1.2	-10
NC(=O)CSc1nnc(NC(=O)c2cccc(S(=O)(=O)N3CCCCC3)c2)s1	1	i	i	-3	x	x	x	x
CC(=O)NC(c1ccccc1)c1cccnc1 (stereo not given)	-1	25*	i	3	i	i	-1.1	-8
CCCCCCNC(=O)CC(c1ccccc1)c1cc(Br)ccc1O (stereo not given)	-27	100*	i	-10	47%*	i	-0.88	-22
N#CC1(NC(=O)CSc2nnc(C3CC3)n2C2CC2)CCCCC1	0	x	i	2	x	x	x	x
CC(C)Oc1ccccc1/C=N/Nc1ccccc1[N+](=O)[O-]	26	i	i	7	x	x	x	x
CCOC(=O)c1c(-c2cccs2)csc1NC(=O)C(C)(C)C	-9	25*	i	-4	33%*	i	-1.1	-6
CC(=O)c1ccccc1OCc1ccc(S(=O)(=O)Cc2ccccc2)cc1	-5	25*	i	-7	34%*	i	-0.62	-14
CCCCNC(NCCCC)=C(S(=O)(=O)CC)S(=O)(=O)CC	2	25*	i	-2	i	i	-1.1	-4
O=C(CSc1nc2ccccc2c(=O)[nH]1)N1CCOCC1	2	i	i	-1	i	i	-1.3	-6
O=C(O)c1ccc(CNC(=O)C2CCN(S(=O)(=O)c3cccs3)CC2)cc1	1	x	x	0	x	x	x	x
CC(C)c1ccc(CNCCCSc2ncccn2)cc1	-4	i	i	1	x	x	x	x
COc1ccc(OC)c(NC(=O)CSc2ccc3ccccc3c2)c1	-6	100*	i	8	i	i	-1.1	-13
CCOc1ccc(Cc2c(Cl)nc(SC)nc2N(C)C)cc1	-11	25*	i	-7	i	i	-1.3	-12
COc1ccc(C(N)c2csc(Nc3nncc4ccccc34)n2)cc1 (stereo not given)	x	x	x	-2	x	x	x	x
N#CC1=C(N)Oc2cc(O)c(C=Nc3ccccc3)cc2C1c1ccccc1 (stereo not given)	5	i	i	-29	i	i	-0.96	46
COc1cc(/C=N/NC(=O)c2nonc2C)ccc1O	2	i	i	4	i	i	-0.89	2
Cc1cccc(-n2cnc3cc(C(=O)N4CCCCC4)ccc32)c1	-1	25*	i	-4	i	i	-1.1	0
Cc1nn(-c2ccc(NC(=O)c3ccncc3)cc2)c(C)c1Cl	0	25*	i	5	18%*	i	-0.89	-2
C=CCNc1nc2cc(-c3ccc(C(=O)N4CCOCC4)cc3)sc2c(=O)n1C	x	x	x	-3	x	x	x	x
